# An excerpt weighted towards active compounds, which were near 3.5% of everything screened.
# RGS4 pot: potentiators or activators of RGS4. B-score at 10 µM. HEK293 M3R/inducible RGS4, carbachol calcium flux Fluo4; stronger effect = lower value. AID 463111. actives 0.92% (n = 310,000);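 active means B-score of the integrated calcium signal more than 4 SD below the library mean, with starting fluorescence not abnormally high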;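 further: negative B-score means reduced calcium response which marks RGS4 activation or potentiation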
#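 Also added: carbachol at ECmax as muscarinic agonist stimulus; Assay system: HEK293 cells with stable M3R and inducible RGS4; Timing: overnight RGS4 induction, 30 min dye load 37 °C, 20 min compound RT; Measured by: Fluo4-AM (2 µM) calcium-flux fluorescence, kinetic read.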
# MrgX1 PAM: allosterically activates human MrgX1 receptor signaling | Q96LB2 | MrgX1-HEK293, Fluo-4 calcium flux, FDSS; stronger effect = higher value | B-score at 10 µM | actives 0.63% (n = 310,000) | AID 588675;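 active means plate-corrected calcium response at least 3 library SD above typical, normal starting fluorescence, not activating the receptor alone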;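 further: compound read alongside a low EC10 to EC30 dose of BAM8-22 agonist; peak minus trough fluorescence over baseline measured at the second addition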
# Target sequence (Q96LB2 whole entry, looked up): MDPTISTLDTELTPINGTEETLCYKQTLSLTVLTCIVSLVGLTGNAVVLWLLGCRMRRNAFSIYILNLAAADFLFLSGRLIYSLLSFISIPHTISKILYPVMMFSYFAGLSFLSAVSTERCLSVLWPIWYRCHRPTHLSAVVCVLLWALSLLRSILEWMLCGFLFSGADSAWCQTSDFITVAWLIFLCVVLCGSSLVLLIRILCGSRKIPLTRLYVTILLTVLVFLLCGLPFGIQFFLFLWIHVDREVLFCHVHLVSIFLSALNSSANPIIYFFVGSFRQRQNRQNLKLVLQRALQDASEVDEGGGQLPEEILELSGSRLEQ
# MrgX1 antagonist: blocks BAM8-22 activation of human MrgX1 receptor. MRGX1-HEK293 calcium flux, Fluo-4, BAM8-22 antagonism; stronger effect = lower value. B-score at 10 µM. actives 1.3% (n = 310,000);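 active means calcium-response B-score plate-corrected more than 3 library SD below zero, starting fluorescence within 5 deviations, no agonist response on first addition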;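 further: peak minus trough fluorescence over baseline after final BAM8-22 challenge near maximal dose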
# RGS4 inh: human RGS4 inhibition; HEK293 M3R/RGS4 inducible, Fluo-4 calcium flux; stronger effect = higher value; triggered by carbachol at its EC20; B-score at 10 µM; actives 0.45% (n = 310,000);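 active means B-score, a plate-corrected calcium signal, over three deviations above library mean, with baseline fluorescence within five deviations of library mean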;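 further: RGS4 expression induced by doxycycline in cells with stable M3 receptor; B-score is computed from the integrated fluorescence ratio over baseline after carbachol; higher B-score means a larger calcium signal and so more RGS4 inhibition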
# Target sequence (P49798 whole entry, looked up): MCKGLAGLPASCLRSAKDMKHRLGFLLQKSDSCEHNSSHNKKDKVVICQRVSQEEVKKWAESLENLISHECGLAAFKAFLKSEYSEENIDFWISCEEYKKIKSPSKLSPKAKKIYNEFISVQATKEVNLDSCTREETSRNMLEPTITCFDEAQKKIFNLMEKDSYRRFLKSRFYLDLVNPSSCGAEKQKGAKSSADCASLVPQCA
# MrgX1 agonist: human MrgX1 receptor agonism, primary screen; Q96LB2; MrgX1-HEK293 cells, Fluo-4 calcium fluorescence, agonist mode; stronger effect = higher value; B-score at 10 µM; actives 0.44% (n = 310,000);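 active means calcium response B-score plate-corrected fluorescence ratio at least 3 library SD, with starting fluorescence B-score inside 5 SD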
#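 Material: MrgX1-expressing HEK293 cells; input: 15,000 cells per well; doses: test compound given as first of three sequential additions; schedule: overnight plating before 1 h dye loading; technique: Fluo-4 NW calcium-flux fluorescence, kinetic read; evaluation: baseline-normalised fluorescence change ratio, B-scored; control set: plate-wise positive and negative controls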
# MrgX1 ag confirm: confirmation of human MrgX1 receptor agonists. MrgX1-HEK293, Fluo-4 calcium fluorescence, FDSS. AID 602412. actives 78% (n = 600). activation, % at 10 µM. shares compounds with MrgX1 agonist;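 active means calcium signal rise, corrected for plate position, at least 3 library SD high, with starting brightness within 5 such deviations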
# HEK293 Ca flux: MrgX1 antagonist counter-screen hit in parental HEK293 cells. shares compounds with MrgX1 antagonist. Fluo-4 calcium fluorescence, FDSS. fluorescence ratio F(max-min)/F0 at 10 µM. actives 2% (n = 4,000). AID 624111;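 active means duplicate-averaged calcium fluorescence ratio at least three times the standard deviation of buffer wells, a nonspecific response in parental cells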
# HEK293 Ca counter: activity in parental HEK293 cells without MrgX1; shares compounds with MrgX1 antagonist; parental HEK293 calcium flux, Fluo-4 fluorescence ratio; stronger effect = higher value; fluorescence ratio F(max-min)/F0 at 10 µM; actives 0.4% (n = 4,000); AID 624114;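 active means calcium fluorescence ratio, averaged over duplicates, at least 3 SD of the buffer-well ratio, meaning a nonspecific response in receptor-free cells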;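 further: untransfected parental HEK293 lacking MrgX1 used as counterscreen for MrgX1 allosteric activators; fluorescence change taken during the second addition on a kinetic imager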
# HEK293 Ca cntr2: MrgX1 activator counter-screen hit in parental HEK293 cells | shares compounds with MrgX1 antagonist | fluorescence ratio F(max-min)/F0 at 10 µM | Fluo-4 calcium fluorescence (FDSS); stronger effect = higher value | actives 8.7% (n = 4,000) | AID 624115;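 active means calcium fluorescence ratio at least three times the spread of buffer wells, meaning a non-specific response in parental cells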
# The depositor's hits bear a star; i = inactive; . = not tested or not shown.
SMILES,RGS4 pot,MrgX1 PAM,MrgX1 antagonist,RGS4 inh,MrgX1 agonist,MrgX1 ag confirm,HEK293 Ca flux,HEK293 Ca counter,HEK293 Ca cntr2
COc1ccc(N=Cc2c(O)c3ccccc3n2C(C)=O)cc1,i,i,i,i,62*,583%*,i,i,110*
O=C1/C(=C\c2cc(Cl)c(O)c(Cl)c2)SC(=S)N1Cc1ccccc1,i,i,i,i,i,.,.,.,.
N#CC1=C(N)Oc2cc(O)ccc2C1c1cccs1 (stereo not given),i,i,i,i,29*,i,i,i,i
COc1ccccc1/C=C/C=N/NC(=O)CCn1nnc2ccccc21,i,i,i,i,i,.,.,.,.
OC1CCN(C(=S)Nc2ccc(Oc3ccccc3)cc2)CC1,i,i,i,i,i,.,.,.,.
COc1ccc2c(c1)nc(N)n2Cc1ccccc1,i,i,i,i,49*,233%*,i,i,i
CCOC(=O)Cc1csc(NC(=O)c2ccc(Cl)s2)n1,i,i,i,i,31*,112%*,i,i,i
NC(=Nc1ccc(Br)cc1)c1ccccc1,i,i,i,i,78*,289%*,i,i,48*
CC1CN(c2cc(-c3ccccc3)c3ccccc3n2)CC(C)O1 (stereo not given),i,i,i,i,i,.,.,.,.
Cc1ccc(C(=O)CN(CCCC(N)=O)C(=O)c2ccncc2)cc1,.,i,i,.,i,.,.,.,.
COc1cc(/C=C2/C(=O)N(c3ccccc3)N=C2C)ccc1OS(=O)(=O)c1ccccc1,i,i,i,i,i,.,.,.,.
CC(C)[C@H](NC(=O)OCc1ccccc1)C(=O)N[C@@H](Cc1c[nH]c2ccccc12)C(=O)O,i,i,i,i,i,.,.,.,.
O=C(O)Cc1sc(Nc2ccc(F)cc2)nc1-c1cccs1,i,i,i,i,32*,i,i,i,i
Nc1nc2ccccc2n1Cc1ccc(Cl)c(Cl)c1,i,i,i,i,36*,164%*,i,i,i
COc1cc(NC(=O)c2cccs2)c(C(=O)OCC(=O)NC(=O)NCc2ccccc2)cc1OC,i,i,i,i,i,.,.,.,.
O=C1CN(C(=O)COc2c(F)c(F)cc(F)c2F)c2ccccc2N1,i,i,i,i,i,.,.,.,.
N#CCn1c(CCl)nc2ccccc2c1=O,i,i,i,i,42*,198%*,i,i,i
Cc1cc(C(=O)N/N=C/C=C/c2ccc([N+](=O)[O-])cc2)n[nH]1,i,i,i,i,i,.,.,.,.
Cc1ccc(Cn2c(N)nc3ccccc32)cc1,i,i,i,i,30*,78%*,i,i,i
Fc1ccc(CCNC(=S)Nc2ccc(F)c(Cl)c2)cc1,i,i,i,i,30*,150%*,i,i,i
COc1ccc(/C=N/NC(=O)c2nnn(-c3nonc3N)c2-c2cccs2)cc1OC,i,i,i,i,i,.,.,.,.
CCOC(=O)C(CN1CCCC1)c1ccccc1 (stereo not given),i,i,i,i,i,.,.,.,.
CC(C)CCNc1nc(-c2ccco2)c2c(c1C#N)CCCC2,i,i,i,i,27*,i,i,i,i
CCC1(C)Cc2ccccc2-c2nc(NCCO)n(-c3ccc(C)cc3)c(=O)c21 (stereo not given),i,i,i,i,39*,173%*,i,i,56*
Cc1ccc(NC2=C(N3CCCCC3)C(=O)c3ccccc3C2=O)cc1,i,i,i,i,i,.,.,.,.
SMILES,RGS4 pot,MrgX1 PAM,MrgX1 antagonist,RGS4 inh,MrgX1 agonist,MrgX1 ag confirm,HEK293 Ca flux,HEK293 Ca counter,HEK293 Ca cntr2
N#CC1(Nc2ccccc2)C(=O)Nc2ccccc21 (stereo not given),i,i,i,i,37*,137%*,i,i,i
CC1(c2ccc(OC(F)F)cc2)NC(=O)N(CC(=O)Nc2cccnc2Cl)C1=O (stereo not given),i,i,i,i,33*,137%*,i,i,47*
CCOC(=O)[C@@H]1[C@H]2COc3ccc(Br)cc3[C@@H]2N2C(=O)N(c3ccc(C)cc3)C(=O)[C@]12C,i,i,i,i,i,.,.,.,.
O=C(CCC1CCCN(C(=O)c2ccsc2)C1)N1CCN(c2ccccn2)CC1 (stereo not given),i,i,i,i,i,.,.,.,.
O=c1c(-c2ccccc2)nnc2sc(COc3ccc(Br)cc3)nn12,i,i,i,i,i,.,.,.,.
Cc1ccc(SCc2[nH]nc3c2C(c2ccco2)C(C#N)=C(N)O3)cc1 (stereo not given),i,i,i,i,40*,161%*,i,i,i
CCn1cnc2cc(NCc3ccc(Br)cc3)ccc21,i,i,i,i,34*,197%*,i,i,i
CCN(CC)CCNC(=O)c1ccc(NC(=O)Cc2ccccc2F)cc1,i,i,i,i,i,.,.,.,.
Cc1ccc(-n2c(C)cc(C(=O)COc3c(CO)cc(F)cc3CO)c2C)cc1C,i,i,i,i,i,.,.,.,.
CN(Cc1ccccc1C#N)S(=O)(=O)c1cccs1,i,i,i,i,i,.,.,.,.
CCOc1ccc(OCc2ccc(C(=O)N/N=C(\C)c3ccccn3)cc2)cc1,i,i,i,i,i,.,.,.,.
Cc1ccc(C)c(NC(=S)NCCSc2ccc(Cl)cc2)c1,i,i,i,i,i,.,.,.,.
COC(=O)c1c(NC(=O)CN2C(=O)NC3(CCc4ccccc4C3)C2=O)sc2c1CCCCC2 (stereo not given),i,i,i,i,29*,225%*,i,i,75*
CCOC(=O)CC(=O)CSc1nc2ccc(C)cc2cc1C#N,.,i,i,.,54*,367%*,i,i,75*
CC(C)CC(=O)NC(=S)NNC(=O)c1ccc([N+](=O)[O-])cc1,i,i,i,i,81*,280%*,i,i,72*
CCOC(=O)N1CCc2c(sc3c2c(=O)n(Cc2ccccc2)c(=O)n3CC(=O)NCC2CCCO2)C1 (stereo not given),i,i,i,i,i,.,.,.,.

# Screening data: PubChem, Johns Hopkins Ion Channel Center
